Measurements: ChEMBL document CHEMBL5303300, “EUbOPEN Chemogenomics Library - Multiplex” (2023)
Where “and” joins values, the source holds several entries; their conditions need not be identical. Equal values may be shown once.

Tested on: U2OS
Assay: Multiplex assay against U2OS
Format: toxicity, cell-based
Conditions: human, number of replicates 2
Summary of the method: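 Values for tubulin, mitochondrial-mass and membrane-permeability phenotypes are per cents of cells with healthy nuclei. These cells were identified by CellPathfinder machine-learning gating of live cells that had been stained at seeding with Hoechst33342, BioTracker Green Microtubule Cytoskeleton Dye, MitoTracker Red and Annexin V Alexa Fluor 680 and imaged on a CQ1 microscope at 37°C and 5% CO2 after compound addition. The gating first set Hoechst high-intensity objects apart from normal cells, then split normal cells into healthy, pyknosed or fragmented nuclei, and pyknosed cells into mitotic or apoptotic.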

[1] = 12 h, 1 µM, compound concentration 1 uM
[2] = 12 h, 10 µM, compound concentration 10 uM
[3] = 24 h, 1 µM, compound concentration 1 uM
[4] = 24 h, 10 µM, compound concentration 10 uM
[5] = 48 h, 1 µM, compound concentration 1 uM
[6] = 48 h, 10 µM, compound concentration 10 uM

CS(=O)(=O)c1ccc(C(=O)Nc2cccc(COc3cc(F)c(Br)cc3CN3CC[C@H](O)C3)c2)c(Cl)c1.O=CO
Population Apoptotic (%) [1]: 62% and 55% | Population Hoechst High Intensity Objects (%) [1]: 0% | Population Pyknosed Nuclei (%) [1]: 19% and 14% | Population Apoptotic (%) [2]: 66% and 54% | Population Healthy Nuclei (%) [2]: 36% and 74% | Population Hoechst High Intensity Objects (%) [2]: 0% | Population Pyknosed Nuclei (%) [2]: 20% and 16% | Total Cell Count [2]: 90 and 192 | Population Apoptotic (%) [3]: 50% and 66% | Population Healthy Nuclei (%) [3]: 56% | Population Hoechst High Intensity Objects (%) [3]: 0% | Population Pyknosed Nuclei (%) [3]: 20% and 10% | Population Apoptotic (%) [4]: 82% and 73% | Population Healthy Nuclei (%) [4]: 33% | Population Hoechst High Intensity Objects (%) [4]: 0% | Population Pyknosed Nuclei (%) [4]: 19% and 26% | Total Cell Count [4]: 86 and 214 | Population Apoptotic (%) [5]: 58% and 92% | Population Fragmented Nuclei (%) [5]: 22% | Population Healthy Nuclei (%) [5]: 58% | Population Hoechst High Intensity Objects (%) [5]: 0% | Population Pyknosed Nuclei (%) [5]: 19% and 10% | Population Apoptotic (%) [6]: 88% and 84% | Population Healthy Nuclei (%) [6]: 26% | Population Hoechst High Intensity Objects (%) [6]: 0% | Population Pyknosed Nuclei (%) [6]: 28%

Cl.Clc1ccc2nsnc2c1NC1=NCCN1 [TIZANIDINE HYDROCHLORIDE]
Population Apoptotic (%) [1]: 50% and 55% | Population Fragmented Nuclei (%) [1]: 14% and 4% | Population Healthy Nuclei (%) [1]: 75% and 86% | Population Hoechst High Intensity Objects (%) [1]: 0% | Population Membrane Permeable-Phenotype (%) [1]: 0% and 1% | Population Mitochondria Different-Phenotype (%) [1]: 3% and 0% | Population Mitotic Cells (%) [1]: 50% and 44% | Population Normal (%) [1]: 100% | Population Pyknosed Nuclei (%) [1]: 9% | Population Tubulin-Different-Phenotype (%) [1]: 100% and 96% | Population Fragmented Nuclei (%) [2]: 7% and 4% | Population Healthy Nuclei (%) [2]: 89% and 87% | Population Hoechst High Intensity Objects (%) [2]: 0% | Population Membrane Permeable-Phenotype (%) [2]: 2% and 0% | Population Mitochondria Different-Phenotype (%) [2]: 0% | Population Normal (%) [2]: 100% | Population Pyknosed Nuclei (%) [2]: 2% and 8% | Population Tubulin-Different-Phenotype (%) [2]: 68% and 97% | Population Apoptotic (%) [3]: 100% and 58% | Population Fragmented Nuclei (%) [3]: 8% and 3% | Population Healthy Nuclei (%) [3]: 85% and 89% | Population Hoechst High Intensity Objects (%) [3]: 1% and 0% | Population Membrane Permeable-Phenotype (%) [3]: 1% | Population Mitochondria Different-Phenotype (%) [3]: 0% and 1% | Population Normal (%) [3]: 98% and 100% | Population Pyknosed Nuclei (%) [3]: 6% and 7% | Population Tubulin-Different-Phenotype (%) [3]: 100% and 95% | Population Fragmented Nuclei (%) [4]: 10% and 2% | Population Healthy Nuclei (%) [4]: 89% and 92% | Population Hoechst High Intensity Objects (%) [4]: 0% | Population Membrane Permeable-Phenotype (%) [4]: 0% and 1% | Population Mitochondria Different-Phenotype (%) [4]: 0% | Population Normal (%) [4]: 100% | Population Pyknosed Nuclei (%) [4]: 0% and 5% | Population Tubulin-Different-Phenotype (%) [4]: 77% and 96% | Population Apoptotic (%) [5]: 40% | Population Fragmented Nuclei (%) [5]: 11% | Population Healthy Nuclei (%) [5]: 78% | Population Hoechst High Intensity Objects (%) [5]: 1% | Population Membrane Permeable-Phenotype (%) [5]: 3% | Population Mitochondria Different-Phenotype (%) [5]: 0% | Population Mitotic Cells (%) [5]: 60% | Population Normal (%) [5]: 98% | Population Pyknosed Nuclei (%) [5]: 10% | Population Tubulin-Different-Phenotype (%) [5]: 97% | Total Cell Count [5]: 99 | Population Apoptotic (%) [6]: 88% and 38% | Population Fragmented Nuclei (%) [6]: 4% and 2% | Population Healthy Nuclei (%) [6]: 84% and 92% | Population Hoechst High Intensity Objects (%) [6]: 0% | Population Membrane Permeable-Phenotype (%) [6]: 2% and 0% | Population Mitochondria Different-Phenotype (%) [6]: 0% | Population Normal (%) [6]: 100% | Population Pyknosed Nuclei (%) [6]: 10% and 4% | Population Tubulin-Different-Phenotype (%) [6]: 72% and 99%

COc1ccncc1C(=O)NC(=O)Nc1ccc(-c2ccccc2)c(C(F)(F)F)c1
Population Apoptotic (%) [1]: 33% and 36% | Population Healthy Nuclei (%) [1]: 65% and 86% | Population Hoechst High Intensity Objects (%) [1]: 0% | Population Membrane Permeable-Phenotype (%) [1]: 0% and 1% | Population Mitochondria Different-Phenotype (%) [1]: 0% and 1% | Population Mitotic Cells (%) [1]: 66% and 63% | Population Normal (%) [1]: 100% | Population Pyknosed Nuclei (%) [1]: 11% and 9% | Population Tubulin-Different-Phenotype (%) [1]: 58% and 88% | Population Apoptotic (%) [2]: 25% and 33% | Population Fragmented Nuclei (%) [2]: 8% and 2% | Population Healthy Nuclei (%) [2]: 75% and 88% | Population Hoechst High Intensity Objects (%) [2]: 0% | Population Membrane Permeable-Phenotype (%) [2]: 2% and 1% | Population Mitochondria Different-Phenotype (%) [2]: 2% and 1% | Population Mitotic Cells (%) [2]: 75% and 66% | Population Normal (%) [2]: 100% | Population Pyknosed Nuclei (%) [2]: 16% and 9% | Population Tubulin-Different-Phenotype (%) [2]: 67% and 78% | Population Apoptotic (%) [3]: 66% and 57% | Population Healthy Nuclei (%) [3]: 63% and 90% | Population Hoechst High Intensity Objects (%) [3]: 0% | Population Membrane Permeable-Phenotype (%) [3]: 4% and 2% | Population Mitochondria Different-Phenotype (%) [3]: 0% and 1% | Population Mitotic Cells (%) [3]: 33% and 42% | Population Normal (%) [3]: 100% | Population Pyknosed Nuclei (%) [3]: 15% and 6% | Population Tubulin-Different-Phenotype (%) [3]: 62% and 89% | Population Apoptotic (%) [4]: 66% and 31% | Population Fragmented Nuclei (%) [4]: 1% and 3% | Population Healthy Nuclei (%) [4]: 93% and 90% | Population Hoechst High Intensity Objects (%) [4]: 0% | Population Membrane Permeable-Phenotype (%) [4]: 5% and 0% | Population Mitochondria Different-Phenotype (%) [4]: 0% | Population Mitotic Cells (%) [4]: 33% and 68% | Population Normal (%) [4]: 100% | Population Pyknosed Nuclei (%) [4]: 5% and 6% | Population Tubulin-Different-Phenotype (%) [4]: 72% and 79% | Population Apoptotic (%) [5]: 60% and 43% | Population Healthy Nuclei (%) [5]: 70% and 90% | Population Hoechst High Intensity Objects (%) [5]: 0% | Population Membrane Permeable-Phenotype (%) [5]: 2% and 1% | Population Mitochondria Different-Phenotype (%) [5]: 2% and 0% | Population Mitotic Cells (%) [5]: 40% and 56% | Population Normal (%) [5]: 100% | Population Pyknosed Nuclei (%) [5]: 10% and 7% | Population Tubulin-Different-Phenotype (%) [5]: 65% and 90% | Population Apoptotic (%) [6]: 23% and 69% | Population Fragmented Nuclei (%) [6]: 7% and 2% | Population Healthy Nuclei (%) [6]: 81% and 93% | Population Hoechst High Intensity Objects (%) [6]: 0% | Population Membrane Permeable-Phenotype (%) [6]: 0% | Population Mitochondria Different-Phenotype (%) [6]: 0% | Population Mitotic Cells (%) [6]: 76% and 30% | Population Normal (%) [6]: 100% and 99% | Population Pyknosed Nuclei (%) [6]: 10% and 4% | Population Tubulin-Different-Phenotype (%) [6]: 83%
